Measured values published in ChEMBL document CHEMBL1155459, “On-bead screening of a combinatorial fumaric acid derived peptide library yields antiplasmodial cysteine protease inhibitors with unusual peptide sequences” (J Med Chem, 2009).
Square brackets hold non-standard residues; d marks the D form. Peptide text beside a SMILES is read from it. * marks the point of attachment. Fumaroyl(GlyGlyPheOH) = O=C(/C=C/C(=O)*)NCC(=O)NCC(=O)N[C@@H](Cc1ccccc1)C(=O)O; Chg = N[C@H](C(=O)O)C1CCCCC1; Dap = NC[C@H](N)C(=O)O

Experiments:
[1] = Inhibition of Plasmodium falciparum falcipain-2 after 12 hrs by fluorescence spectroscopy-based on-bead assay; parameters: concentration or dose not given beside the values; conditions: concentration not given here
In short: (§1)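 Library members on resin (PEGA, theoretical loading 0.40 mmol/g; added as DMSO suspension, 0.64 mM final inhibitor) preincubated with enzyme 12 h, then Cbz-Phe-Arg-AMC 40 μM added; AMC release followed by fluorescence (ex 380/em 460 nm). Kinetics compared with inhibitor-free amino-PEGA resin.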

[2] = molecular target: Rhodesain (Trypanosoma brucei rhodesiense) (UniProt Q95PM0); experiment: Inhibition of Trypanosoma brucei rhodesiense rhodesain after 12 hrs by fluorescence spectroscopy-based on-bead assay; parameters: concentration or dose not given beside the values; conditions: concentration not given here; in short: as §1
Rhodesain (Trypanosoma brucei rhodesiense), sequence (Q95PM0 1-450): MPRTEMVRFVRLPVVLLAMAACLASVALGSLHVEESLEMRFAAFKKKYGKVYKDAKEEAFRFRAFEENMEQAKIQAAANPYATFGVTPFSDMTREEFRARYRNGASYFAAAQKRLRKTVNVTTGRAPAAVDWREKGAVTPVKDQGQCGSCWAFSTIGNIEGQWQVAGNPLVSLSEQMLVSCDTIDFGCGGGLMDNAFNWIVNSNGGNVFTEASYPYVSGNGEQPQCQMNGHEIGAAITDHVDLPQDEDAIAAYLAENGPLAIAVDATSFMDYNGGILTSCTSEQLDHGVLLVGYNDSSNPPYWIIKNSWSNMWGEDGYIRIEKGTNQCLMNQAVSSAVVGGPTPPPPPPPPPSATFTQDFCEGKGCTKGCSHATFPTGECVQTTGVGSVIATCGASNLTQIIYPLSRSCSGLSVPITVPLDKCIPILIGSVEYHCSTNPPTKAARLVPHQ

SMILES	inhibition [1]	inhibition [2]
CC(C)[C@H](NC(=O)[C@@H](NC(=O)[C@@H](NC(=O)[C@H](Cc1ccccc1)NC(=O)/C=C/C(=O)N[C@@H](C)C(=O)NCC(=O)N[C@@H](Cc1ccccc1)C(=O)O)C1CCCCC1)C(C)C)C(N)=O (HELM PEPTIDE1{[C[C@H](NC(=O)/C=C/C(=O)[*:2])C(=O)NCC(=O)N[C@@H](Cc1ccccc1)C(=O)O].F.[O=C([C@@H](N[*:1])C1CCCCC1)[*:2]].V.V.[am]}$$$$V2.0)	45%	49%
CC(C)C[C@H](NC(=O)[C@H](Cc1ccccc1)NC(=O)/C=C/C(=O)N[C@@H](C)C(=O)NCC(=O)N[C@@H](Cc1ccccc1)C(=O)O)C(=O)N[C@H](C(=O)N[C@H](C(N)=O)C(C)C)C(C)C (HELM PEPTIDE1{[C[C@H](NC(=O)/C=C/C(=O)[*:2])C(=O)NCC(=O)N[C@@H](Cc1ccccc1)C(=O)O].F.L.V.V.[am]}$$$$V2.0)	36%	45%
CC[C@H](C)[C@H](NC(=O)[C@H](CCC(N)=O)NC(=O)/C=C/C(=O)N[C@@H](C)C(=O)NCC(=O)N[C@@H](Cc1ccccc1)C(=O)O)C(=O)N[C@@H](CC(C)C)C(=O)N[C@H](C(N)=O)C(C)C (HELM PEPTIDE1{[C[C@H](NC(=O)/C=C/C(=O)[*:2])C(=O)NCC(=O)N[C@@H](Cc1ccccc1)C(=O)O].Q.I.L.V.[am]}$$$$V2.0)	46%	47%
CC(C)C[C@H](NC(=O)[C@H](CCC(N)=O)NC(=O)/C=C/C(=O)NCC(=O)NCC(=O)N[C@@H](Cc1ccccc1)C(=O)O)C(=O)N[C@H](C(=O)N[C@H](C(N)=O)C(C)C)C(C)C (HELM PEPTIDE1{[O=C(/C=C/C(=O)[*:2])NCC(=O)NCC(=O)N[C@@H](Cc1ccccc1)C(=O)O].Q.L.V.V.[am]}$$$$V2.0)	54%	54%
CC[C@H](C)[C@H](NC(=O)[C@H](Cc1ccccc1)NC(=O)/C=C/C(=O)N[C@@H](C)C(=O)NCC(=O)N[C@@H](Cc1ccccc1)C(=O)O)C(=O)N[C@H](C(=O)N[C@H](C(N)=O)C(C)C)C(C)C (HELM PEPTIDE1{[C[C@H](NC(=O)/C=C/C(=O)[*:2])C(=O)NCC(=O)N[C@@H](Cc1ccccc1)C(=O)O].F.I.V.V.[am]}$$$$V2.0)	45%	43%
CC(C)C[C@H](NC(=O)[C@@H](NC(=O)[C@H](CCC(N)=O)NC(=O)/C=C/C(=O)N[C@@H](C)C(=O)NCC(=O)N[C@@H](Cc1ccccc1)C(=O)O)c1ccccc1)C(=O)N[C@H](C(N)=O)C(C)C (HELM PEPTIDE1{[C[C@H](NC(=O)/C=C/C(=O)[*:2])C(=O)NCC(=O)N[C@@H](Cc1ccccc1)C(=O)O].Q.[Phg].L.V.[am]}$$$$V2.0)	30%	68%
CC(=O)NC[C@H](NC(=O)/C=C/C(=O)NCC(=O)NCC(=O)N[C@@H](Cc1ccccc1)C(=O)O)C(=O)N[C@H](C(=O)N[C@@H](CC(C)C)C(=O)N[C@H](C(N)=O)C(C)C)c1ccccc1 (HELM PEPTIDE1{[O=C(/C=C/C(=O)[*:2])NCC(=O)NCC(=O)N[C@@H](Cc1ccccc1)C(=O)O].[O=C([C@H](CN[*:3])N[*:1])[*:2]].[Phg].L.V.[am]}|PEPTIDE2{[ac]}$PEPTIDE1,PEPTIDE2,2:R3-1:R2$$$V2.0)	38%	66%
CC[C@H](C)[C@H](NC(=O)[C@H](C)NC(=O)/C=C/C(=O)N[C@@H](C)C(=O)NCC(=O)N[C@@H](Cc1ccccc1)C(=O)O)C(=O)N[C@H](C(=O)N[C@H](C(N)=O)C(C)C)C(C)C (HELM PEPTIDE1{[C[C@H](NC(=O)/C=C/C(=O)[*:2])C(=O)NCC(=O)N[C@@H](Cc1ccccc1)C(=O)O].A.I.V.V.[am]}$$$$V2.0)	30%	34%
CC(=O)NC[C@H](NC(=O)/C=C/C(=O)NCC(=O)NCC(=O)N[C@@H](Cc1ccccc1)C(=O)O)C(=O)N[C@H](C(=O)N[C@@H](CC(C)C)C(=O)N[C@H](C(N)=O)C(C)C)C1CCCCC1 ({Fumaroyl(GlyGlyPheOH)}-[Dap](Ac)[Chg]LV-NH2)	26%	75%
CC(=O)NC[C@H](NC(=O)/C=C/C(=O)N[C@@H](C)C(=O)NCC(=O)N[C@@H](Cc1ccccc1)C(=O)O)C(=O)N[C@@H](CC(C)C)C(=O)N[C@H](C(=O)N[C@H](C(N)=O)C(C)C)C(C)C (HELM PEPTIDE1{[C[C@H](NC(=O)/C=C/C(=O)[*:2])C(=O)NCC(=O)N[C@@H](Cc1ccccc1)C(=O)O].[O=C([C@H](CN[*:3])N[*:1])[*:2]].L.V.V.[am]}|PEPTIDE2{[ac]}$PEPTIDE1,PEPTIDE2,2:R3-1:R2$$$V2.0)	35%	60%
CC(=O)NC[C@H](NC(=O)/C=C/C(=O)N[C@@H](C)C(=O)NCC(=O)N[C@@H](Cc1ccccc1)C(=O)O)C(=O)N[C@@H](CC(C)C)C(=O)N[C@@H](CC(C)C)C(=O)N[C@H](C(N)=O)C(C)C (HELM PEPTIDE1{[C[C@H](NC(=O)/C=C/C(=O)[*:2])C(=O)NCC(=O)N[C@@H](Cc1ccccc1)C(=O)O].[O=C([C@H](CN[*:3])N[*:1])[*:2]].L.L.V.[am]}|PEPTIDE2{[ac]}$PEPTIDE1,PEPTIDE2,2:R3-1:R2$$$V2.0)	41%	63%
CC(C)[C@H](NC(=O)[C@@H](NC(=O)[C@@H](NC(=O)[C@H](C)NC(=O)/C=C/C(=O)N[C@@H](C)C(=O)NCC(=O)N[C@@H](Cc1ccccc1)C(=O)O)C1CCCCC1)C(C)C)C(N)=O (HELM PEPTIDE1{[C[C@H](NC(=O)/C=C/C(=O)[*:2])C(=O)NCC(=O)N[C@@H](Cc1ccccc1)C(=O)O].A.[O=C([C@@H](N[*:1])C1CCCCC1)[*:2]].V.V.[am]}$$$$V2.0)	57%	34%
CC(C)[C@H](NC(=O)[C@H](C)NC(=O)[C@@H](NC(=O)[C@H](CC(N)=O)NC(=O)/C=C/C(=O)NCC(=O)NCC(=O)N[C@@H](Cc1ccccc1)C(=O)O)c1ccccc1)C(N)=O (HELM PEPTIDE1{[O=C(/C=C/C(=O)[*:2])NCC(=O)NCC(=O)N[C@@H](Cc1ccccc1)C(=O)O].N.[Phg].A.V.[am]}$$$$V2.0)	64%	48%
CC(=O)NC[C@H](NC(=O)/C=C/C(=O)NCC(=O)NCC(=O)N[C@@H](Cc1ccccc1)C(=O)O)C(=O)N[C@@H](Cc1ccccc1)C(=O)N[C@@H](C)C(=O)N[C@H](C(N)=O)C(C)C (HELM PEPTIDE1{[O=C(/C=C/C(=O)[*:2])NCC(=O)NCC(=O)N[C@@H](Cc1ccccc1)C(=O)O].[O=C([C@H](CN[*:3])N[*:1])[*:2]].F.A.V.[am]}|PEPTIDE2{[ac]}$PEPTIDE1,PEPTIDE2,2:R3-1:R2$$$V2.0)	45%	15%
CC(C)C[C@H](NC(=O)[C@H](C)NC(=O)/C=C/C(=O)N[C@@H](C)C(=O)NCC(=O)N[C@@H](Cc1ccccc1)C(=O)O)C(=O)N[C@@H](C)C(=O)N[C@H](C(N)=O)C(C)C (HELM PEPTIDE1{[C[C@H](NC(=O)/C=C/C(=O)[*:2])C(=O)NCC(=O)N[C@@H](Cc1ccccc1)C(=O)O].A.L.A.V.[am]}$$$$V2.0)	62%	31%
CC[C@H](C)[C@H](NC(=O)[C@H](C)NC(=O)/C=C/C(=O)N[C@@H](C)C(=O)NCC(=O)N[C@@H](Cc1ccccc1)C(=O)O)C(=O)N[C@@H](C)C(=O)N[C@H](C(N)=O)C(C)C (HELM PEPTIDE1{[C[C@H](NC(=O)/C=C/C(=O)[*:2])C(=O)NCC(=O)N[C@@H](Cc1ccccc1)C(=O)O].A.I.A.V.[am]}$$$$V2.0)	37%	9%
